Only some compounds are listed: those with a hit (about 1.7% of all), similar ones and a draw of the others.
Neddyl block – blocks human cullin neddylation; P61081+Q13564; TR-FRET cullin neddylation, biochemical; calls only at 25 µM; 0.58% of 360,000 active; AID 651699; in the data active = inhibition above about 36%
Target sequence (P61081 whole entry, looked up): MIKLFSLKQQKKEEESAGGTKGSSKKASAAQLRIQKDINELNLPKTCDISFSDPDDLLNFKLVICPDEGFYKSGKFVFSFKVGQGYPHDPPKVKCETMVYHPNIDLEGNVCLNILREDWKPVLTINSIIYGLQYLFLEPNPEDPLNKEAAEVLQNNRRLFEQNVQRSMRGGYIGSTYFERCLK
Target sequence (Q13564 whole entry, looked up): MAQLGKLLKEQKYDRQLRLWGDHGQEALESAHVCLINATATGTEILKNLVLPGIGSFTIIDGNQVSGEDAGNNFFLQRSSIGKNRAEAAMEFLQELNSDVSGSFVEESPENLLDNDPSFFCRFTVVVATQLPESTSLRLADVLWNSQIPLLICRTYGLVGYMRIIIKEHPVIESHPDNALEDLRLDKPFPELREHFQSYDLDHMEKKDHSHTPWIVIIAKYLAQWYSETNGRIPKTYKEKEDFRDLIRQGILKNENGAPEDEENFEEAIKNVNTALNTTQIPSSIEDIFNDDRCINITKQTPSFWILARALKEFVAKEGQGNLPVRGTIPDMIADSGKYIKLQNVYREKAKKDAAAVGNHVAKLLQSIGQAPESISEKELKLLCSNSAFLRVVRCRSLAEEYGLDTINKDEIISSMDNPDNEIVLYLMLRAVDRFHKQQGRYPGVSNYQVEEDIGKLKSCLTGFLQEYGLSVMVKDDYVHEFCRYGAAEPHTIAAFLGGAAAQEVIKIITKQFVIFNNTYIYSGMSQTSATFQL
procasp7 counter – counter-screen for procaspase-3 activators: activators of human procaspase-7. P55210. recombinant procaspase-7, Ac-DEVD-pNA absorbance 405 nm; D23A/D198A/D206A triple mutant, cannot self-cleave; scale: DMSO 0, 5 µM enzyme 100. activation, % at 8.5 µM. 0.093% of 330,000 active. AID 463210;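 active = percent activation above the screen-wide mean plus 3 SD, cut at about 25% in these data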
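Material: Procaspase-7 triple mutant (PC-7 D3A) | Quantity: 2 µM procaspase-7 mutant as dispensed | Reagent: DEVD-pNA substrate | Times: 1 h preincubation, 2 h reaction | Technique: 405 nm absorbance of p-nitroaniline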
IMP-1 inhibitor – inhibitors of Pseudomonas aeruginosa IMP-1 metallo-beta-lactamase; purified IMP-1, nitrocefin hydrolysis, epi-absorbance fluorescence; inhibition, % at 5.6 µM; 0.45% of 290,000 active; AID 1556;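 active = inhibition above the mean plus 3 SD of all compounds in the same screening run, cut at about 4.5% in these data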
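System: Purified recombinant IMP-1 metallo-beta-lactamase enzyme | Measured by: Fluorescence quenching readout, ex 480/em 530 nm | Replication: Singlicate | Incubation: 15 min preincubation plus 25 min reaction at 25 °C | Evaluation: Percent inhibition from optical density relative to buffer-blank wells | Benchmarks: DMSO with and without IMP-1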
PolyA inhibitor – yeast polyadenylation inhibition. S. cerevisiae SKY197-pL101 polyadenylation reporter, beta-gal luminescence; efflux-impaired pdr1/pdr3 knockout yeast; score 100 = 6 SD above DMSO. activity score, % at 12 µM. 0.02% of 300,000 active;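 active = lowest replicate activity score at least 50, where 100 means six control SD above control mean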;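 also: yeast exposed to compound for 9 h at 30 °C; higher score means more reporter readthrough which indicates perturbed polyadenylation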
VIM-2 inh – blocks Pseudomonas aeruginosa VIM-2 metallo-beta-lactamase. purified VIM-2, nitrocefin hydrolysis, epi-absorbance fluorescence. inhibition, % at 5.6 µM. 0.89% of 290,000 active. AID 1527;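 active = inhibition above the mean of all tested compounds plus 3 SD, cutoff set per screening run, cut at about 7.5% in these data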;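 also: red hydrolysis product quenches plate fluorescence so inhibitors raise well fluorescence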
procasp3 activ – activates human procaspase-3 | recombinant procaspase-3 D3A, Ac-DEVD-pNA absorbance 405 nm | 0.11% of 330,000 active | activation, % at 8.5 µM | P42574;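 active = activation above the mean of all tested compounds plus 3 SD, cut at about 21% in these data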
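material = Procaspase-3 D3A mutant | probe or stimulus = Ac-DEVD-pNA | compound = single dose, 8.5 µM nominal compound, 0.8% DMSO | timing = 1 h preincubation, 2 h reaction | measured by = 405 nm absorbance of p-nitroaniline, reads at 0 and 120 min | benchmarks = DMSO-only low control, 5 µM PC-3 D3A high control | repeats = singlicate, each compound tested once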
procasp7 triplic – counter-screen for procaspase-3 activators: activators of human procaspase-7; shares compounds with procasp3 activ; recombinant procaspase-7, Ac-DEVD-pNA absorbance; asp23/198/206-to-Ala mutant, cannot self-cleave; activation, % at 8.5 µM; 210 tested, under 10 active;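 active = mean activation above a set limit taken from an earlier procaspase-7 screen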
proCasp3 confirm – confirmation of human procaspase-3 activators; recombinant PC-3 D3A, Ac-DEVD-pNA absorbance 405 nm; 100% is higher-enzyme control; activation, % at 8.5 µM; 10% of 210 active; shares compounds with procasp3 activ;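 active = mean activation above a set limit carried over from the earlier primary screen, cut at about 22% in these data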
A number is an active result; . = inactive; / = not tested or not shown.

SMILES	Neddyl block	procasp7 counter	IMP-1 inhibitor	PolyA inhibitor	VIM-2 inh	procasp3 activ	procasp7 triplic	proCasp3 confirm
CCCn1nc(C(=O)Nc2nc3ccccc3[nH]2)c2ccccc2c1=O	.	.	.	.	.	.	/	/
Cc1c(CC(=O)NCC(=O)N[C@H](Cc2ccccc2)C(=O)O)c(=O)oc2cc(O)ccc12	/	.	.	.	.	25	.	.
Cc1ccc(S(=O)(=O)c2cc3ccccc3nc2N)cc1	/	.	.	.	.	24	.	.
O=C(CN1C(=O)NC(Cc2ccccc2)C1=O)Nc1ccc(OC(F)(F)F)cc1 (stereo unspecified)	.	.	/	/	/	.	/	/
Cc1nc(-c2ccccc2)cc(=O)[nH]1	.	.	.	.	.	.	/	/
CSc1nnc(-c2cc(Br)ccc2N=Cc2c(C)[nH]n(-c3ccccc3)c2=O)c(=O)[nH]1	.	.	.	.	.	.	/	/
CCCCN(C)/C=N/c1c(C#N)cnn1-c1ccc(C)cc1	.	.	.	.	.	.	/	/
Cc1nnc(-c2ccccc2)nc1N1CCOCC1	.	.	.	.	.	.	/	/
N#Cc1c(-c2ccccc2Cl)c2c([nH]c1=O)-c1ccccc1OC2	/	.	.	.	.	26	.	.
COc1ccc(C2CC(c3ccccc3C(F)(F)F)=NN2c2ccc(S(N)(=O)=O)cc2)cc1 (stereo unspecified)	/	.	/	/	/	35	.	.
CCc1nnc(NC(=O)c2cccc(S(=O)(=O)N(C)c3ccccc3)c2)s1	.	.	.	.	.	.	/	/
CCN(CC(=O)NCCc1ccc(S(N)(=O)=O)cc1)Cc1ccccc1	.	.	.	.	.	.	/	/
COC(=O)c1ccccc1NCc1cc(=O)oc2cc(O)c(O)cc12	/	.	.	.	.	53	.	53
OC[C@@H]1[C@@H](c2ccc(Cl)cc2)C(c2ccccc2)=NN1c1ccccc1	/	.	/	/	/	22	.	.
COc1ccc(C2=NC(=O)/C(=C\c3cc(OC)c(OC)c(OC)c3)O2)cc1	.	.	.	/	.	26	27	33
Cc1ccc(N2CCN(CC(O)COc3ccccc3)CC2)cc1 (stereo unspecified)	.	.	.	.	.	28	.	.
Brc1ccc(-c2nn3c(-c4ccco4)nnc3s2)o1	.	.	.	.	.	23	.	.
Cc1cccc(N2CCN(C(=O)c3c(C)nn(Cc4ccccc4Cl)c3C)CC2)c1C	.	.	.	.	.	55	.	.
CNc1ccccc1C(=O)OCC(C)=O	/	.	.	.	.	22	.	24
OCCOc1cccc(CN2CCC(CO)(CCOc3ccccc3)CC2)c1	.	.	.	.	.	25	.	.
COC(=O)c1c(C(=O)OC)c(-c2ccc(C)cc2)n2c1CCC2	.	.	.	.	.	.	/	/
CCN(C(=O)c1cnc(OC)cc1C(F)(F)F)c1ccc(Cl)cc1	.	.	.	.	.	27	.	.
O=C(COC(=O)c1ccccc1F)NNC(=O)c1ccccc1	.	.	/	.	/	.	/	/
Nc1ccc(C(=O)Nc2ccc3c(O)cc(S(=O)(=O)O)cc3c2)cc1	.	/	/	/	/	/	/	/
COC(=O)C1=C(NC(=O)c2cccc(OC)c2)CCS1	.	.	.	.	.	29	.	.
SMILES	Neddyl block	procasp7 counter	IMP-1 inhibitor	PolyA inhibitor	VIM-2 inh	procasp3 activ	procasp7 triplic	proCasp3 confirm
CC(C)=CCc1cc(-c2oc3cc(O)cc(O)c3c(=O)c2O)ccc1O	.	.	/	.	/	22	.	.
CCCCN(C(=O)CSCC(=O)Nc1cccc(C)c1)c1c(N)n(Cc2ccccc2)c(=O)[nH]c1=O	.	.	/	.	/	24	.	.
O=C(CN1CCCC1)OCCCc1ccccc1	.	.	.	.	.	.	/	/
Cc1cc2c3nonc3ccc2n1-c1ccccc1	/	.	.	.	.	25	.	.
COc1ccc(NC(=O)c2ccc(-n3nc(C)cc3C)cc2)cc1OC	.	.	.	.	.	.	/	/
Cc1c(CCC(=O)NC2CC2)c(=O)oc2cc(O)ccc12	.	.	.	.	.	23	.	.
CCN(CC)C(=O)COc1c(-c2ccco2)oc2ccccc2c1=O	.	.	.	.	.	.	/	/
c1ccc(-c2cc3c(ccc4nonc43)nn2)cc1	.	.	.	.	.	.	/	/
CCOc1ccc(/C=N/NC(=O)c2nnn(-c3nonc3N)c2-c2ccc(OCC)cc2)cc1	.	.	.	.	.	.	/	/
N#Cc1c2c(c(NCCN3CCOCC3)n3c1nc1ccccc13)CCCC2	/	.	.	.	.	.	/	/
COc1ccccc1N/N=C/c1c(CO)cnc(C)c1O	.	.	.	.	.	.	/	/
CCCCCCCCN1[C@@H](CC(=O)O)c2ccc(C(F)(F)F)cc2S1(=O)=O	.	.	/	.	/	40	.	.
O=C1C(Cl)=C(NCC2CCCO2)C(=O)N1c1cccc(Cl)c1Cl (stereo unspecified)	.	.	.	.	.	.	/	/
O=C(COC(=O)c1n[nH]c2ccccc12)Nc1ccccc1F	.	.	/	/	/	.	/	/
COCCn1c(N)c(C(=O)NCc2cccs2)c2nc3ccccc3nc21	/	.	.	.	.	64	.	.
COC(=O)C1=CN(CC2CCCO2)C=C(C(=O)OC)C1c1ccccc1C(F)(F)F (stereo unspecified)	.	.	.	.	.	23	.	.
CCOC(=O)C1=C(C)N=c2s/c(=C\c3ccc(OCC(=O)O)cc3)c(=O)n2C1c1ccc(Cl)cc1 (stereo unspecified)	.	/	.	.	.	/	/	/
C=C(C)CSc1nnc2n(N)c(=O)c3ccccc3n12	.	.	.	.	.	22	.	.
Cc1ccc(CNC(=O)c2ccc(Cl)c(S(N)(=O)=O)c2)n1C	.	.	.	.	.	.	/	/
Cc1c(C(C)C)c(=O)n(-c2ccc(S(=O)(=O)NC(C)C)cc2)n1C	.	.	.	.	.	.	/	/
CC(=O)Nc1cc(-c2cccc(CO)c2)cn2c(-c3ccc(F)cc3)cnc12	.	/	/	/	/	/	/	/
Cc1cc(OC(=O)c2ccc(Cl)cc2Cl)c([N+](=O)[O-])c(=O)[nH]1	.	.	.	.	.	89	.	.
COc1cccc(OCCN2CCN(c3ncnc4c3cnn4-c3ccccc3)CC2)c1	.	.	.	.	.	27	.	.
CC(=O)Nc1nc(C)c(C(C)=O)s1	.	.	.	.	.	25	.	.
Cc1ccc(C#N)c(SCCN2CCCCC2)n1	.	/	.	.	.	/	/	/

Bioassay records from PubChem BioAssay.
